“And” between values parts separate entries of the source, which are not always exact repeats. Equal values may be shown once. “Also recorded” adds a separate entry of the source. Read-outs that look alike come from different tables or passages of the source.

The text below walks through data of paper PMC6130797 (ACS Omega, 2018).

The target of series [1] is T1, gpH2R (Cavia porcellus, UniProt P47747). The series can be described thus: biochemical. Type of series: biochemical, guinea pig.
Target sequence in this assay (P47747 whole entry): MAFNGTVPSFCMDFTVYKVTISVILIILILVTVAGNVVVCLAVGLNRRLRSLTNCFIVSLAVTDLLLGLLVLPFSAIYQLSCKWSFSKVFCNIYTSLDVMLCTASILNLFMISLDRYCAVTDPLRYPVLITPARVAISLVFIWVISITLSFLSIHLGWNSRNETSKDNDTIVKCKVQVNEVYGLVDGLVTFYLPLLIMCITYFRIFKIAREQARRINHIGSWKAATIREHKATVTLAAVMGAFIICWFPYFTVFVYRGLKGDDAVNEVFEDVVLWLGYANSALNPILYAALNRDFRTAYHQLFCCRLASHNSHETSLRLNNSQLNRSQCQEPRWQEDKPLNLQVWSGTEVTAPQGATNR
Target sequence in this assay (P63092 1-380 isoform P63092-2 partner): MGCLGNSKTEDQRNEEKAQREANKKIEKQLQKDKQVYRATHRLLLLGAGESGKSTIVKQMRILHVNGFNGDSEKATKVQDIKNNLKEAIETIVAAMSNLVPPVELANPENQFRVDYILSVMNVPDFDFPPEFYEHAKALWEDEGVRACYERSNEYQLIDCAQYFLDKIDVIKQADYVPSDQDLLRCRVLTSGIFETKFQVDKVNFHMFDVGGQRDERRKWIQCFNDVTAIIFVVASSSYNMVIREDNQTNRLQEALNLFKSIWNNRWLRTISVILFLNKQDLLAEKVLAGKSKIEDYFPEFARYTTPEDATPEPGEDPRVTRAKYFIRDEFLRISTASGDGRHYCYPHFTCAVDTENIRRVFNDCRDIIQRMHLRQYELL
For another series, the target named is hH1R (Homo sapiens, UniProt P35367). The series can be described thus: biochemical. Type of series: binding.
Chain of hH1R (P35367 whole entry): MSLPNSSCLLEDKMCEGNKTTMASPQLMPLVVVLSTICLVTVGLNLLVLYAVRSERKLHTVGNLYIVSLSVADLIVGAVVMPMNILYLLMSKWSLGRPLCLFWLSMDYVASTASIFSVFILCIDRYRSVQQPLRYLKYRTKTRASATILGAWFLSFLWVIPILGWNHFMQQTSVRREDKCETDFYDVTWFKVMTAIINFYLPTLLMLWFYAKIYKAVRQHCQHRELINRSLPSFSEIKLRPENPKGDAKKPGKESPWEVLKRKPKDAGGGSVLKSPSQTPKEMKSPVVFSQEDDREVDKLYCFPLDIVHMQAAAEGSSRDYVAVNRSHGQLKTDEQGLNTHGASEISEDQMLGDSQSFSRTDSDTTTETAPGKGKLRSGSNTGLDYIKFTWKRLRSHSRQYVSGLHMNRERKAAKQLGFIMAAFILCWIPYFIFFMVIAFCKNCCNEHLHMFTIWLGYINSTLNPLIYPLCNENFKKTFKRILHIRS
Series [2] concerns the target T2, hH3R (Homo sapiens, UniProt Q9Y5N1). The series can be described thus: Radioligand competition binding with [3H]Nα-methylhistamine, Sf9 cell membranes. (In a radioligand displacement assay an active substance lowers the binding of a labelled ligand.)
The target in series [3] is T1, gpH2R. The arrangement: species or system guinea pig.
Target sequence in this assay (P47747 whole entry): as the sequence (P47747 whole entry) above
Series [4] deals with T3, hH4R (Homo sapiens, UniProt Q9H3N8). The series can be described thus: Radioligand competition binding with [3H]histamine, Sf9 cell membranes.
T3 sequence (Q9H3N8 whole entry): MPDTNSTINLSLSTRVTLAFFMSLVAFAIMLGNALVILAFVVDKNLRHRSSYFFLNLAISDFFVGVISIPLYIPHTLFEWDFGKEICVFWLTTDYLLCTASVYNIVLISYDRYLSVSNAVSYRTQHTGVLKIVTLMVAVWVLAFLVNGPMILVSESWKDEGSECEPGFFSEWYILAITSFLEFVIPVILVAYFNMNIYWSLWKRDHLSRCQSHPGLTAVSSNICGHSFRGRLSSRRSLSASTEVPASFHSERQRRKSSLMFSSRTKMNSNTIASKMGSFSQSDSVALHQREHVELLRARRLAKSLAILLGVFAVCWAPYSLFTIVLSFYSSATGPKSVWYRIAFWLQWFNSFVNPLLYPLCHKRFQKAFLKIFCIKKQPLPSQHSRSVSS
The target of the next series is rH2R (Rattus norvegicus, UniProt P25102). The series can be described thus: [35S]GTPγS binding assay, Sf9 cell membranes. Type of series: biochemical. For orientation: GTPγS resists hydrolysis and so accumulates on activated G proteins.
Chain of rH2R (P25102 whole entry): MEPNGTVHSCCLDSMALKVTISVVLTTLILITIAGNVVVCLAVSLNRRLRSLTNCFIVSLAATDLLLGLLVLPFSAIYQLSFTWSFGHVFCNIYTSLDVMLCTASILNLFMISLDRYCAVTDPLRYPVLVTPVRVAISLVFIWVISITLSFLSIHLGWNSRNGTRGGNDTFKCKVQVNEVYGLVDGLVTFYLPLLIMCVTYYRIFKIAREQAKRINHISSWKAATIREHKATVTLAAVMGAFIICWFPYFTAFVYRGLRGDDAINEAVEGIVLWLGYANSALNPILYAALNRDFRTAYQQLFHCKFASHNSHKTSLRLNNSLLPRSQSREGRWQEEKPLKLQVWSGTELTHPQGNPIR
Chain of rH2R (P63092 1-380 isoform P63092-2 partner): as the sequence (P63092 1-380 isoform P63092-2 partner) above
For series [5], the target named is T3, hH4R. The series can be described thus: [35S]GTPγS binding assay, Sf9 cell membranes. Type of series: biochemical.
The target of series [6] is T4, hH2R (Homo sapiens, UniProt P25021). The series can be described thus: [35S]GTPγS binding assay, Sf9 cell membranes. Type of series: biochemical.
T4 sequence (P25021 whole entry): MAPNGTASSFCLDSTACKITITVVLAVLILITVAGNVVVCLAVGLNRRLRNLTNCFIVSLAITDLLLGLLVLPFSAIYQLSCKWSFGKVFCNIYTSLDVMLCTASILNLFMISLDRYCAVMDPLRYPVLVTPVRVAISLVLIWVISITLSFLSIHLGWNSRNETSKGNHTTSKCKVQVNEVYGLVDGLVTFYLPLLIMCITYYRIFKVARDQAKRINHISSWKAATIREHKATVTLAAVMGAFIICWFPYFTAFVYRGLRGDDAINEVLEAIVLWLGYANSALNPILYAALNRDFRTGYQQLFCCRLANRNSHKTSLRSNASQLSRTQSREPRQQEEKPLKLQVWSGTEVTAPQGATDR
T4 sequence (P63092 1-380 isoform P63092-2 partner): as the sequence (P63092 1-380 isoform P63092-2 partner) above
The target of series [7] is T4, hH2R. Type of series: binding. The following applies: for difference in pKi (H2R) over pKi (H1,3,4R): hH2R selectivity from radioligand binding.
Series [8] is described as follows: Chemical stability in binding buffer, RP-HPLC analysis. Type of series: physicochemical. Conditions: binding buffer pH 7.4, 100 μM, room temperature, 12 months. In outline: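 Test compounds (dimeric bisalkylguanidines) were held at 100 μM in binding buffer (12.5 mM MgCl2, 1 mM EDTA, 75 mM Tris/HCl, pH 7.4) at room temperature for 12 months.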
For series [9], the target named is T2, hH3R. The series can be described thus: [35S]GTPγS binding assay, Sf9 cell membranes. Type of series: biochemical.
For another series, the target named is gpH1R (Cavia porcellus, UniProt P31389). The series can be described thus: Histamine H1 receptor assay on isolated guinea pig ileum.
Chain of gpH1R (P31389 whole entry): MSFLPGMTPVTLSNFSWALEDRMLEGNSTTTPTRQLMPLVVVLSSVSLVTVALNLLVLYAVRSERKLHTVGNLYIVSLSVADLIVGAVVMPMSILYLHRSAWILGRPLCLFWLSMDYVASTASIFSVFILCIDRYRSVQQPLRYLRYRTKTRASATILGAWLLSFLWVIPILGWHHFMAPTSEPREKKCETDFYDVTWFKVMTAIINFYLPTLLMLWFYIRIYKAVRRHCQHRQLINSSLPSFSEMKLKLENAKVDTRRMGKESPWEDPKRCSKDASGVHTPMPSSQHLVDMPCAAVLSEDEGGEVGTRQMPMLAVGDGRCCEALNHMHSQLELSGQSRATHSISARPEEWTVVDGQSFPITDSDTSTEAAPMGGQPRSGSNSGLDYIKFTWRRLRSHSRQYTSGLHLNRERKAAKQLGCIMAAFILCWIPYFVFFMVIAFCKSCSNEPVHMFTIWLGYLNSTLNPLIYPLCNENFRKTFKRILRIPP
Setting [10] is: hH2R pKi, [3H]tiotidine (Kd […], c = 10 nM), mean ± SEM.
Where [11] appears, read: hH3R pKi, [3H]Nα-methylhistamine (Kd 8.6 nM, c = 3 nM), mean ± SEM.
Setting [12] is: maximal response relative to histamine (Emax = 1.00).

T2 sequence (Q9Y5N1 whole entry): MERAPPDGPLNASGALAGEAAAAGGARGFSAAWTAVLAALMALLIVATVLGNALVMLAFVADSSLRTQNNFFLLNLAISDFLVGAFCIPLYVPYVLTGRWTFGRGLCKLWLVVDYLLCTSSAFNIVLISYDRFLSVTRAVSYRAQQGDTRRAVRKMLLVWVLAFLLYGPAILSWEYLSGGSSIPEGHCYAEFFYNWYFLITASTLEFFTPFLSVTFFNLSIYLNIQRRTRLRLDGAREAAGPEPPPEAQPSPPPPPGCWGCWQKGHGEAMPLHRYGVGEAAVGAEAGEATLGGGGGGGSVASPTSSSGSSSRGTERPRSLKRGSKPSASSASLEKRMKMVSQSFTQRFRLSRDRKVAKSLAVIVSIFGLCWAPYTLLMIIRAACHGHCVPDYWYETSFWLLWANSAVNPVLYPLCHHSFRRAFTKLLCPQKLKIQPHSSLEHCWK

For `Cc1nc(N)sc1CCCNC(=N)NCCCCCCCCNC(=N)NCCCc1sc(N)nc1C` [Compound 58, 1,1′-(Octane-1,8-diyl)bis{3-[3-(2-amino-4-methylthiazol-5-yl)propyl]guanidine}], the EC50 (usually the midpoint of the concentration-response curve) was 52.5 nM at gpH2R [1], 148 nM on rH2R and 245 nM at hH2R [6]. The figures for the “gpH2R Emax” value at gpH2R [1] and at gpH2R [3] were 0.97 ± 0.06 and 0.78 ± 0.01, respectively. For the same compound, the Ki – broadly, a dissociation constant, usually derived from enzyme kinetics or from competition with a known ligand – on hH1R (Ki hH1R, bound stated) was > 1000 nM; at hH1R (hH1R pKi) it was > 3160 nM; on hH3R [2] (Ki hH3R, bound stated) it was > 1000 nM; on hH4R [4] (Ki hH4R, bound stated) it was > 1000 nM; at hH2R [7] (Ki hH2R, bound stated) it was < 100 nM; at hH2R [7] (setting [10]), 46.8 nM. Also, the “rH2R Emax” value on rH2R was 0.70 ± 0.04. Further, on hH4R [5], the “hH4R Emax” value came to 0. On hH2R [6], the “hH2R Emax” value was 0.33 ± 0.03. The “difference in pKi (H2R) over pKi (H1,3,4R)” value on hH2R [7] is “at least 1.5 log units”. Further, in series [8], the chemical stability result is “excellent chemical stabilities; also recorded: no decomposition”. Besides, the “hH3R Emax” value at hH3R [9] was determined as 0.
As for `N=C(NCCCCCCCCCCCCNC(=N)NCCCc1c[nH]cn1)NCCCc1c[nH]cn1` [Compound 57, 1,1′-(Dodecane-1,12-diyl)bis{3-[3-(1H-imidazol-4-yl)propyl]guanidine}], the Kb is 123 nM on gpH1R, 324 µM at hH4R [5] and 46.8 nM on hH3R [9]. Further, the “gpH1R pA2” value on gpH1R (guinea pig ileum, antagonism of histamine-induced contraction) is on record as 6.91. The EC50 on gpH2R [1] was 29.5 nM; on gpH2R [3] it was 7.76 nM; at rH2R it was 24.5 nM; on hH2R [6], 53.7 nM. In addition, the “gpH2R Emax” value is 0.89 ± 0.07 on gpH2R [1]; 0.63 and 0.63 ± 0.03 on gpH2R [3]. The inhibitory constant (Ki) was 355 nM at hH1R (hH1R pKi), 16.2 nM at hH3R [2] (setting [11]), 20 nM on hH4R [4] (hH4R pKi) and 38.9 nM on hH2R [7] (setting [10]). On rH2R, the “rH2R Emax” value was 0.80 and 0.80 ± 0.03. The “hH4R Emax” value on hH4R [5] turned out to be 0. The “hH2R Emax” value on hH2R [6] is 0.52 ± 0.03. Also, in [8], the chemical stability entry is on record as “excellent chemical stabilities; also recorded: no decomposition”. For the same compound, at hH3R [9], the “hH3R Emax” value stood at 0.
As for `NCCc1c[nH]cn1` [Compound 1, histamine, reference compound], the “gpH2R Emax” value on gpH2R [1] (setting [12]) was determined as 1.00; at gpH2R [3] (guinea pig right atrium, relative to maximal increase in heart rate induced by histamine (Emax = 1.00)) it was 1.00. Besides, at rH2R, a half-maximal response (EC50) required 1070 nM. In addition, the “rH2R Emax” value on rH2R (setting [12]) came out at 1.00. For the same compound, the “hH4R Emax” value on hH4R [5] (setting [12]) was determined as 1.00. At hH2R [6] (setting [12]), the “hH2R Emax” value is 1.00.
On to `Cc1nc(N)sc1CCCNC(=N)NCCCCCCCCNC(=N)NCCCc1cnc(N)s1` [Compound 63, 1-[3-(2-Amino-4-methylthiazol-5-yl)propyl]-3-{8-[3-(3-(2-aminothiazol-5-yl)propyl)guanidino]octyl}guanidine], for which the Kb is 1000 nM at gpH1R, 186 µM at hH4R [5] and 21400 nM at hH3R [9]. The EC50 on gpH2R [1] was 46.8 nM; at gpH2R [3] it was 2.75 nM; at rH2R it was 141 nM; on hH2R [6] it was 251 nM. The “gpH2R Emax” value was 1.02 and 1.02 ± 0.04 on gpH2R [1]; 0.88 ± 0.03 on gpH2R [3]. The Ki was > 3160 nM on hH1R (hH1R pKi), 3980 nM at hH3R [2] (setting [11]), 7240 nM on hH4R [4] (hH4R pKi) and 123 nM on hH2R [7] (setting [10]). Also, the maximum response (Emax) – broadly, the maximal effect, on the per cent scale that the assay sets – at gpH2R [3] was 88%. Further, the “potency relative to histamine” value on gpH2R [3] (gpH2R, atrium) was 250 times. The “rH2R Emax” value at rH2R turned out to be 0.87 ± 0.02. Moreover, the “hH4R Emax” value on hH4R [5] amounted to 0. The “hH2R Emax” value at hH2R [6] came out at 0.47 ± 0.03. In addition, on hH2R [7], the “difference in pKi (H2R) over pKi (H1,3,4R)” value is “at least 1.5 log units”. Also, the “hH3R Emax” value on hH3R [9] is 0.
As for `N=C(NCCCCCCCCNC(=N)NCCCc1c[nH]cn1)NCCCc1c[nH]cn1` [Compound 5, 1,1′-(Octane-1,8-diyl)bis{3-[3-(1H-imidazol-4-yl)propyl]guanidine}], the values for the Kb at gpH1R, on hH4R [5] and at hH3R [9] were 1700 nM, 407 µM and 135 nM, respectively. For the same compound, the EC50 at gpH2R [1] is 25.1 nM; at gpH2R [3], 10.5 nM; on rH2R it was 66.1 nM; on hH2R [6], 166 nM. In addition, the “gpH2R Emax” value at gpH2R [1] was 0.95 and 0.95 ± 0.05; on gpH2R [3], 0.91 and 0.91 ± 0.05. For the same compound, the Ki is > 1000 nM at hH1R (Ki hH1R, bound stated); 3160 nM on hH1R (hH1R pKi); < 100 nM on hH3R [2] (Ki hH3R, bound stated); 30.2 nM at hH3R [2] (setting [11]); < 100 nM on hH4R [4] (Ki hH4R, bound stated); 87.1 nM on hH4R [4] (hH4R pKi). For the same compound, the inhibition constant (Ki) at hH2R [7] (Ki hH2R, bound stated) is < 100 nM; at hH2R [7] (setting [10]) it was 89.1 nM. The “rH2R Emax” value at rH2R was determined as 0.80 ± 0.01. Besides, the “hH4R Emax” value on hH4R [5] is 0. Moreover, the “hH2R Emax” value on hH2R [6] was 0.50 ± 0.03. Also, the “hH3R Emax” value at hH3R [9] was 0.
Regarding `N=C(NCCCCCCCCNC(=N)NCCCc1cnc(N)s1)NCCCc1c[nH]cn1` [Compound 62], the values for the Kb on gpH1R, at hH4R [5] and at hH3R [9] were 977 nM, 372 µM and 81.3 nM, respectively. Further, the Ki at hH1R (hH1R pKi) is > 1000 nM; on hH3R [2] (setting [11]), 37.2 nM; at hH4R [4] (hH4R pKi) it was 107 nM; on hH2R [7] (setting [10]) it was 53.7 nM. Besides, the EC50 at gpH2R [3] was 5.62 nM; on hH2R [6], 309 nM. In addition, at gpH2R [3], the “gpH2R Emax” value is listed as 1.02 ± 0.06. At hH4R [5], the “hH4R Emax” value came to 0. Further, the “hH2R Emax” value at hH2R [6] is recorded as 0.45 ± 0.04. Moreover, on hH3R [9], the “hH3R Emax” value came out at 0.
As to `CCCCCCCCNC(=N)NCCCc1c[nH]cn1` [Compound 136], the Kb on gpH1R was 794 nM; on hH4R [5] it was 209 µM. Moreover, the Ki at hH1R (hH1R pKi) was > 3160 nM; at hH3R [2] (setting [11]) it was 107 nM; at hH4R [4] (hH4R pKi), 126 nM; on hH2R [7] (setting [10]) it was 110 nM. In addition, the EC50 on gpH2R [3] was 195 nM; at hH2R [6] it was 138 nM; at hH3R [9] it was 28.8 nM. Also, the “gpH2R Emax” value at gpH2R [3] stood at 1.13 ± 0.07. In addition, the “hH4R Emax” value at hH4R [5] turned out to be 0. For the same compound, the “hH2R Emax” value on hH2R [6] came to 0.48 ± 0.02. At hH3R [9], the “hH3R Emax” value was “–0.53 ± 0.03”. In addition, the “quality of action at hH3R” value on hH3R [9] ([35S]GTPγS binding assay) is reported as “inverse agonistic activity”.
